Assay outcomes: PubChem BioAssay, several laboratories
Most compounds without a hit are left out; they make up all but 4% or so of the library.
TAAR1 ag – agonists of human TAAR1. Q96RJ0. CHO RD-HGA16 TAAR1, Fluo-8 calcium fluorescence; vehicle wells 0%, saturating PEA agonist 100%. activation, % at 3 µM. 0.99% of 360,000 active;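 active = activation above the mean activation of all test compounds in the run plus 3 SD, cut at about 38% in these data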
Target sequence (Q96RJ0 whole entry, looked up): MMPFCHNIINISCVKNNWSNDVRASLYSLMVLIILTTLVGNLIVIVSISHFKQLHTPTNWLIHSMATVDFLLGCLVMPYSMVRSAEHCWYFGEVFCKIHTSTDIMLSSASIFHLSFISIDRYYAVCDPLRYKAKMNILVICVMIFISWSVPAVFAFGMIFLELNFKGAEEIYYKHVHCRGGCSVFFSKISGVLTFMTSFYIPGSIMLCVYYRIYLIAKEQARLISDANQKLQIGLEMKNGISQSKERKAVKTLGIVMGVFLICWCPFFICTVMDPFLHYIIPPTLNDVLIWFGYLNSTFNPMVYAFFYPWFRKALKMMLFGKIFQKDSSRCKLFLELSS
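System: CHO RD-HGA16 cells carrying human TAAR1 plus Gα16; Incubation: 17-24 h seeding, 75 min 37 °C dye, 30 min RT; Measured by: Fluo-8 fluorescence, 5 s baseline then 140 s kinetic read; Control set: DMSO and PEA EC100; Replication: single well for each compound.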
MPTP block – permeability transition pore inhibition. 1.4% of 360,000 active. isolated mouse mitochondria, Ca2+ swelling absorbance, 30 min. inhibition, % at 10 µM;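 active = inhibition of 50% or more, scaled per plate between neutral and stimulator controls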;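 note: 0% = DMSO wells given calcium and 100% = 1 mM EGTA wells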
TAAR1 antagonist – human TAAR1 antagonism; AID 624466; 1.5% of 360,000 active; Q96RJ0; inhibition, % at 3 µM; CHO RD-HGA16 TAAR1, Fluo-8 calcium fluorescence, antagonist;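 active = inhibition above a per-plate cutoff, the mean inhibition of test compounds on that plate plus 3 SD, cut at about 49% in these data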;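 note: 0% = DMSO plus EC80 beta-PEA response and 100% = DMSO alone without agonist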
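Material: CHO RD-HGA16 cells bearing hTAAR1; compound dosing: one-point dosing, 3 µM nominal final; schedule: dye loading 75 min at 37 °C, then 30 min room temperature; measured by: calcium fluorescence with Fluo-8; control set: vehicle and agonist controls; replication: n of 1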
GPR7 antagonist – antagonists of human GPR7 (neuropeptides B/W receptor 1) | P48145 | GPR7-expressing cells, fluorescence antagonist assay | inhibition, % at 4.4 µM | 1.1% of 290,000 active | AID 1861; in the data active = inhibition above about 16%, passing the limit was not always enough;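 note: cells stimulated with the agonist NPW; 0% = agonist with vehicle and 100% = vehicle without agonist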
Target sequence (P48145 whole entry, looked up): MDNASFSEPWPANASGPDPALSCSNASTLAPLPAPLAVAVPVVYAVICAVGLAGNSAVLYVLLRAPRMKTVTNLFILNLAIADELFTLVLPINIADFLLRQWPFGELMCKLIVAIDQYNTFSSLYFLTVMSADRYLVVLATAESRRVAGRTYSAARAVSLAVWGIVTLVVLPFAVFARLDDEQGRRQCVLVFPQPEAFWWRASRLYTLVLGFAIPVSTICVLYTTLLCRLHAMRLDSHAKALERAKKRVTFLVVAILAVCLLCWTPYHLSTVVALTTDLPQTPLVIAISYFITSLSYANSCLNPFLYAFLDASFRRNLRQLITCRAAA
DAGLB inhibitor – diacylglycerol lipase beta (human) inhibition | Q8NCG7 | HEK293T DAGLB membrane lysate, EnzChek fluorogenic substrate | inhibition, % at 5.17 µM | 0.059% of 340,000 active; in the data active = inhibition above about 34%;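 note: 0% = enzyme with vehicle and 100% = wells lacking enzyme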
MPTP counter – membrane potential counter-screen of mitochondrial pore inhibitors; inhibition, % at 10 µM; 78% of 5,000 active; shares compounds with MPTP block; isolated mitochondria, Rhodamine 123 fluorescence; in the data active = inhibition above about 22%;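 note: 0% = DMSO vehicle and 100% = positive control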
MPTP swell DR – MPTP inhibition, dose response swelling confirmation. shares compounds with MPTP block. isolated mitochondria swelling, absorbance. IC50, µM. 58% of 780 active. AID 651561; in the data active = IC50 below about 20 µM
MPTP counter DR – counter-screen for mitochondrial permeability transition pore inhibitors, dose response | shares compounds with MPTP block | isolated mitochondria counterscreen, fluorescence read-out | IC50, µM | 49% of 780 active | AID 651564; in the data active = IC50 below about 80 µM
* hit, by the source's call; i = inactive; . = not tested or not shown.

SMILES | TAAR1 ag | MPTP block | TAAR1 antagonist | GPR7 antagonist | DAGLB inhibitor | MPTP counter | others
O=C(c1cccc(Cl)c1)N1CCCC(C(=O)N2CCN(c3ccccc3)CC2)C1 (stereo unspecified) | 2 | 0 | -2 | -11 | 3 | .
S=C(NCc1ccc2c(c1)OCO2)NC1CCN(Cc2ccccc2)CC1 | 6 | 74* | 3 | -3 | 0 | 4 | MPTP swell DR=11*;MPTP counter DR=54*
O=C(C1CCCCC1)N1CCN(c2ccnc3cc(Cl)ccc23)CC1 | 7 | 83* | 16 | 3 | -4 | 43*
CC(C)Oc1cc(F)ccc1-c1cc(C(=O)NCc2cccs2)[nH]n1 | -3 | 2 | -4 | . | . | .
Cc1ccc(N/N=C(\C#N)C(N)=S)c(C)c1 | 9 | 90* | 5 | -16 | 5 | 83*
CN1CCN(c2nc(-c3ccccc3)c3cc(Cl)ccc3n2)CC1 | 15 | 63* | -6 | -2 | -1 | -6 | MPTP swell DR=17*;MPTP counter DR=77*
COc1ccc(CCN2CC(=O)N3CCc4ccc(N5CCOCC5)cc4C3CC2=O)cc1OC (stereo unspecified) | 8 | . | -28 | . | . | .
CC1=NN(c2ccc(Cl)cc2)C(=O)C1C(c1ccccc1O)c1c(C)[nH]n(-c2ccc(Cl)cc2)c1=O (stereo unspecified) | . | 88* | . | 2 | 20 | 24*
CCc1ccc(OCC(=O)Nc2ccncc2)c(Br)c1 | 4 | 79* | 4 | -4 | -1 | 80*
O=C(CCCc1ccccc1)Nc1nccs1 | 1 | 0 | -33 | . | -1 | .
O=[N+]([O-])c1cc(C(F)(F)F)ccc1NCCNC(=S)Nc1ccc(Cl)cc1 | 14 | 94* | 23 | -1 | 0 | 70*
CCC(=O)c1ccc2c(c1)N(CCCN(C)C)c1ccccc1S2 | 7 | 72* | -1 | . | 5 | -15
Cc1ccc(C)c(C(O)c2ncc(-c3ccc4ccccc4c3)[nH]2)c1 (stereo unspecified) | 22 | 4 | 35 | . | . | .
CC(CC(=O)O)CC(=O)Nc1cc(C(F)(F)F)cc(C(F)(F)F)c1 (stereo unspecified) | 1 | 2 | -23 | -17 | 2 | .
CCN(CC)CCNC(=O)c1cc2c(-c3ccc(Cl)cc3)nn(C)c2s1 | 3 | 86* | 0 | 5 | 3 | -26
O=C(CNc1cc(S(=O)(=O)N2CCCC2)ccc1OCC(F)(F)F)Nc1cccc(C(F)(F)F)c1 | 1 | 51* | 11 | 1 | -5 | 48*
CC(C)CNc1cccc2c1S(=O)(=O)N(Cc1ccc(F)cc1)[C@@H](C)[C@H](c1ccccc1)O2 | 3 | . | -27 | . | . | .
O=C(C[n+]1cnn(CC(=O)c2ccc(Cl)cc2Cl)c1)c1ccc([N+](=O)[O-])cc1 | 6 | 58* | -4 | 4 | 19 | -15 | MPTP swell DR=7.1*;MPTP counter DR=>80
CSc1nc(Oc2cccc(C(F)(F)F)c2)cc(C(F)(F)F)n1 | 9 | 55* | 9 | -7 | -4 | 4 | MPTP swell DR=11*;MPTP counter DR=>80
COC(=O)C1=C(C)N(C)C(=NCc2ccccc2C(F)(F)F)NC1c1cccc(F)c1 (stereo unspecified) | 5 | . | 6 | . | . | .
CN1CCN(NC(=O)Nc2cc(Cl)cc(Cl)c2)CC1 | 14 | 90* | -1 | -8 | 2 | 91*
OC(c1ccccc1)(c1ccccc1)C1CCN(CCCOc2ccncc2)CC1 | 33 | . | 21 | . | . | .
Brc1cccc(CN2CCN(c3ncc(Cc4ccccc4)cn3)CC2)n1 | 1 | . | -18 | . | . | .
CCOc1cc(CNCCO)cc(Br)c1OCc1ccccc1 | 23 | 89* | -10 | 15 | -3 | 5 | MPTP swell DR=5.5*;MPTP counter DR=19*
O=C1C=C(O)c2cccc(O)c2C1=O | -1 | 7 | -14 | . | 4 | .
SMILES | TAAR1 ag | MPTP block | TAAR1 antagonist | GPR7 antagonist | DAGLB inhibitor | MPTP counter | others
CC(=O)c1cccc(S(=O)(=O)NC2CCSc3ccccc32)c1 (stereo unspecified) | 1 | 1 | -11 | 5 | -1 | .
COc1ccc(NC(=O)c2cc(-c3ccco3)nc3ccccc23)cc1 | 6 | 2 | 16 | . | -1 | .
CCOC(=O)c1ccc(NC(=O)c2nc[nH]c2C(=O)N(C)CCO)cc1 | 1 | 1 | 17 | . | 1 | .
CC(C)(C)NCC(O)COc1c(F)cc(Br)cc1F (stereo unspecified) | 9 | 6 | -3 | -8 | 0 | .
O=C(Nc1cccc(S(=O)(=O)N2CCCC2)c1)[C@@H]1O[C@H](CO)[C@@H](O)[C@H]1O | 3 | 0 | -3 | . | . | .
CCCCNS(=O)(=O)c1ccc(S(=O)(=O)NCc2ccncc2)cc1 | 6 | 80* | 5 | -7 | 0 | 70*
COc1ccc(C(=O)/C(C#N)=N/Nc2ccc([N+](=O)[O-])cc2)cc1 | 14 | 100* | 6 | 0 | 16 | 86*
CCN(c1ccccc1)S(=O)(=O)c1cc(C(=O)Nc2ccc(Br)cc2)ccc1F | 6 | 97* | 40 | -18 | -4 | 89*
O=C1NC[C@H](Cc2ccccc2)N(CC2CCN(CCc3ccc(-c4ccccc4)cc3)CC2)C1=O | 3 | 3 | -8 | . | 0 | .
COCCOC(=O)c1c(C)nc(SCC(=O)Nc2ccc(OC)cc2)c(C#N)c1-c1ccco1 | 4 | 0 | -6 | -4 | -7 | .
O=c1cc(-c2ccccc2)nc2c(-c3ccccc3)c(C(F)(F)F)[nH]n12 | -2 | 64* | 37 | -21 | . | 47*
O=C(N[C@H](C(=O)N1CCC[C@H]1C(=O)NC1CCCC1)c1ccccc1)C1CCCC1 | 1 | . | -24 | . | . | .
CCN(CC)S(=O)(=O)c1cccc(NC(=O)Nc2cccc(C(F)(F)F)c2)c1 | 15 | 87* | 22 | 5 | -4 | 69*
Cc1cc2c(nc1C)CCCN2Cc1ccccc1C(F)(F)F | 6 | . | -26 | . | . | .
CCOC(=O)Nc1ccc2c(c1)N(C(=O)CN1CCN(C)CC1)c1ccccc1CC2 | 2 | -1 | 7 | 2 | 0 | .
O=C(c1cccc(S(=O)(=O)N2CCN(c3ccc(F)cc3)CC2)c1)N1CCCC(C(F)(F)F)C1 (stereo unspecified) | 0 | 73* | -6 | . | -6 | 85*
Cn1c(=O)c2c(nc(CN3CCN(Cc4ccccc4)CC3)n2Cc2cccc(Cl)c2)n(C)c1=O | 2 | -2 | -21 | -6 | 0 | .
COc1cc(C(=O)NN=C2c3ccccc3-c3ccccc32)cc(OC)c1OC | 4 | . | 9 | . | . | .
COc1cc(/C=C2\C(=O)N(c3ccccc3)N=C2C)ccc1Oc1ccc([N+](=O)[O-])cc1[N+](=O)[O-] | 2 | 88* | -7 | -15 | -2 | 61*
Cc1ccn(CCC(=O)N2CCCC(N3CCN(c4ccccc4C)CC3)C2)n1 (stereo unspecified) | 1 | -2 | 10 | . | 1 | .
O=C(NCc1ccccc1)c1sc(=S)n2c1[nH]c(=O)c1ccccc12 | 44* | 86* | 3 | 6 | 11 | 89*
